From ChEMBL document CHEMBL5661968, “Antitumor activity of ZSTK474, a new phosphatidylinositol 3-kinase inhibitor” (J Natl Cancer Inst, 2006)
Active and inactive are the calls of the source. The calls are words filed in the database; no cut-off is given here.

Columns and labels:
B16-F10 [1] = assay: Antitumor activity against mouse B16-F10 cells implanted in BDF1 mouse assessed as tumor size relative to control (T/C) at 12 mg/kg, iv administered on day 0 measured after 14 days; settings: 336 h
B16-F10 [2] = assay: Antitumor activity against mouse B16-F10 cells implanted in BDF1 mouse assessed as tumor growth inhibition at 50 mg/kg, po administered on day 0,3 and 7 measured after 14 days; format: functional; settings: B16-F10, 336 h, time 14 day, read-out: TGI
Outline: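 Male BDF1 mice given 5 × 10^5 B16F10 melanoma cells subcutaneously; dosing began 7 days after inoculation (day 0) in random groups of seven. Tumours were measured by calipers, with TV = (L × W²)/2 and RTV = TVn/TV0. T/C% on day 14 = 100 × mean RTV treated / mean RTV control. Body weight was also recorded.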

B16-F10 [3] = assay: Antitumor activity against mouse B16-F10 cells implanted in BDF1 mouse assessed as tumor size relative to control (T/C) at 100 mg/kg, iv administered on day 0,3 and 7 measured after 14 days; settings: 336 h
NCI-H226 = assay: Growth inhibition of human NCI-H226 cells measured after 48 hrs by sulforhodamine B assay; format: functional
Outline: (§1)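 JFCR39 panel lines were grown in RPMI 1640 with 5% FBS, penicillin and streptomycin at 37 °C in 5% CO2. After 48 h of drug exposure, total cellular protein was measured by sulforhodamine B staining. GI50 was calculated by a previously described method.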

OVCAR-5 = assay: Growth inhibition of human OVCAR-5 cells measured after 48 hrs by sulforhodamine B assay; format: functional
Outline: as §1

MKN-45 = assay: Growth inhibition of human MKN-45 cells measured after 48 hrs by sulforhodamine B assay; format: functional
Outline: as §1

[4] = Inhibition of PI3K in human A549 cell lysate preincubated with compound for 5 mins followed by [gamma-32p]-ATP addition measured after 20 mins by immunoprecipitation based liquid scintillation spectroscopic analysis; format: subcellular
Outline: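 PI3K immunoprecipitated with anti-p85 polyclonal antibody and protein G–agarose from A549 lysate (2–4 mg/mL protein), washed, suspended in buffer C (100 mM NaCl, 20 mM Tris pH 7.5) with 200 μg/mL phosphatidylinositol; compound preincubated 5 min at 25 °C; reaction started with [γ-32P]ATP (20 μM final) and 20 mM MgCl2, run 20 min at 25 °C; PI3P separated by TLC, counted by scintillation; activity as % of no-compound cpm.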

SNB-75 = assay: Growth inhibition of human SNB-75 cells measured after 48 hrs by sulforhodamine B assay; format: functional
Outline: as §1

HCT-116 = assay: Growth inhibition of human HCT-116 cells measured after 48 hrs by sulforhodamine B assay; format: functional
Outline: as §1

DMS-273 = assay: Growth inhibition of human DMS-273 cells measured after 48 hrs by sulforhodamine B assay; format: functional
Outline: as §1

DU-145 = assay: Growth inhibition of human DU-145 cells measured after 48 hrs by sulforhodamine B assay; format: functional
Outline: as §1

HCC 2998 = assay: Growth inhibition of human HCC 2998 cells measured after 48 hrs by sulforhodamine B assay; format: functional
Outline: as §1

MKN-1 = assay: Growth inhibition of human MKN-1 cells measured after 48 hrs by sulforhodamine B assay; format: functional
Outline: as §1

SF-268 = assay: Growth inhibition of human SF-268 cells measured after 48 hrs by sulforhodamine B assay; format: functional
Outline: as §1

PC-3 = assay: Growth inhibition of human PC-3 cells measured after 48 hrs by sulforhodamine B assay; format: functional
Outline: as §1

[5] = Growth inhibition of human HBC5 cells measured after 48 hrs by sulforhodamine B assay; format: functional
Outline: as §1

HCT-15 = assay: Growth inhibition of human HCT-15 cells measured after 48 hrs by sulforhodamine B assay; format: functional
Outline: as §1

LOX IMVI = assay: Growth inhibition of human LOX IMVI cells measured after 48 hrs by sulforhodamine B assay; format: functional
Outline: as §1

OVCAR-8 = assay: Growth inhibition of human OVCAR-8 cells measured after 48 hrs by sulforhodamine B assay; format: functional
Outline: as §1

[6] = Growth inhibition of human BSY1 cells measured after 48 hrs by sulforhodamine B assay; format: functional; settings: BSY-1
Outline: as §1

MKN-7 = assay: Growth inhibition of human MKN-7 cells measured after 48 hrs by sulforhodamine B assay; format: functional
Outline: as §1

NCI-H460 = assay: Growth inhibition of human NCI-H460 cells measured after 48 hrs by sulforhodamine B assay; format: functional
Outline: as §1

ACHN = assay: Growth inhibition of human ACHN cells measured after 48 hrs by sulforhodamine B assay; format: functional
Outline: as §1

NCI-H23 = assay: Growth inhibition of human NCI-H23 cells measured after 48 hrs by sulforhodamine B assay; format: functional
Outline: as §1

KM12 = assay: Growth inhibition of human KM12 cells measured after 48 hrs by sulforhodamine B assay; format: functional
Outline: as §1

SF-295 = assay: Growth inhibition of human SF-295 cells measured after 48 hrs by sulforhodamine B assay; format: functional
Outline: as §1

MKN-28 = assay: Growth inhibition of human MKN-28 cells measured after 48 hrs by sulforhodamine B assay; format: functional
Outline: as §1

OVCAR-4 = assay: Growth inhibition of human OVCAR-4 cells measured after 48 hrs by sulforhodamine B assay; format: functional
Outline: as §1

HT-29 = assay: Growth inhibition of human HT-29 cells measured after 48 hrs by sulforhodamine B assay; format: functional
Outline: as §1

MDA-MB-231 = assay: Growth inhibition of human MDA-MB-231 cells measured after 48 hrs by sulforhodamine B assay; format: functional
Outline: as §1

RXF 631 = assay: Growth inhibition of human RXF 631 cells measured after 48 hrs by sulforhodamine B assay; format: functional
Outline: as §1

A549 [7] = assay: Growth inhibition of human A549 cells measured after 48 hrs by sulforhodamine B assay; format: functional
Outline: as §1

SF-539 = assay: Growth inhibition of human SF-539 cells measured after 48 hrs by sulforhodamine B assay; format: functional
Outline: as §1

DMS-114 = assay: Growth inhibition of human DMS-114 cells measured after 48 hrs by sulforhodamine B assay; format: functional
Outline: as §1

U-251 = assay: Growth inhibition of human U-251 cells measured after 48 hrs by sulforhodamine B assay; format: functional
Outline: as §1

MKN-74 = assay: Growth inhibition of human MKN74 cells measured after 48 hrs by sulforhodamine B assay; format: functional
Outline: as §1

OVCAR-3 = assay: Growth inhibition of human OVCAR-3 cells measured after 48 hrs by sulforhodamine B assay; format: functional
Outline: as §1

NCI-H522 = assay: Growth inhibition of human NCI-H522 cells measured after 48 hrs by sulforhodamine B assay; format: functional
Outline: as §1

[8] = Growth inhibition of human HBC4 cells measured after 48 hrs by sulforhodamine B assay; format: functional
Outline: as §1

SK-OV-3 = assay: Growth inhibition of human SK-OV-3 cells measured after 48 hrs by sulforhodamine B assay; format: functional
Outline: as §1

St-4 = assay: Growth inhibition of human St-4 cells measured after 48 hrs by sulforhodamine B assay; format: functional
Outline: as §1

[9] = Residual PI3K activity in human A549 cell lysate at 1 uM preincubated with compound for 5 mins followed by [gamma-32p]-ATP addition measured after 20 mins by immunoprecipitation based liquid scintillation spectroscopic analysis relative to control; settings: A549, 25 min
SNB-78 = assay: Growth inhibition of human SNB-78 cells measured after 48 hrs by sulforhodamine B assay; format: functional
Outline: as §1

A549 [10] = assay: Irreversible inhibition of PI3K in human A549 cell lysate at 1 uM preincubated with compound for 5 mins followed by [gamma-32p]-ATP addition measured after 20 mins by immunoprecipitation based liquid scintillation spectroscopic analysis; format: subcellular; settings: time 25.0 min
Outline: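 Class Ia PI3K was immunoprecipitated with anti-p85 antibody from A549 lysate and preincubated 5 min with compound at 1 μM. The mix was split: one aliquot washed four times (100 mM NaCl, 20 mM Tris pH 7.5), the other unwashed. Each aliquot was assayed with phosphatidylinositol 200 μg/mL, [γ-32P]ATP 20 μM final and MgCl2 20 mM final, 25 °C for 20 min. PI3P was separated by TLC, scraped and counted by scintillation, expressed as % of no-compound cpm.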

Work on `COc1cccc2c1C(=O)c1c(O)c3c(c(O)c1C2=O)C[C@@](O)(C(=O)CO)C[C@@H]3O[C@H]1C[C@H](N)[C@H](O)[C@H](C)O1` [DOXORUBICIN] yielded a T/C at 12 mg/kg (B16-F10 [1]) of 24%.
With `O=c1[nH]cc(F)c(=O)[nH]1` [FLUOROURACIL] the inhibition in vivo at 50 mg/kg (B16-F10 [2]) was 68.3%.
`CCc1c2c(nc3ccc(OC(=O)N4CCC(N5CCCCC5)CC4)cc13)-c1cc3c(c(=O)n1C2)COC(=O)[C@]3(O)CC` [IRINOTECAN] gave a T/C at 100 mg/kg (B16-F10 [3]) of 96%.
Compound `O=c1cc(N2CCOCC2)oc2c(-c3ccccc3)cccc12` [LY-294002] has a GI50 (NCI-H226) of 4.37 µM, a GI50 (OVCAR-5) of 8.13 µM and a GI50 (MKN-45) of 7.08 µM. It also gave an IC50 [4] of 0.79 µM, a GI50 (SNB-75) of 2.57 µM and a GI50 (HCT-116) of 15.1 µM. The GI50 (DMS-273) was 6.03 µM, the GI50 (DU-145) was 10 µM and the GI50 (HCC 2998) was 10.5 µM. The GI50 (MKN-1) was 10.5 µM, the GI50 (SF-268) was 6.61 µM and the GI50 (PC-3) was 1.78 µM. For the same compound, the GI50 [5] was 3.98 µM, the GI50 (HCT-15) was 9.77 µM and the GI50 (LOX IMVI) was 6.17 µM. For the same compound, the GI50 (OVCAR-8) was 10 µM, the GI50 [6] was 5.01 µM and the GI50 (MKN-7) was 24 µM. The GI50 (NCI-H460) was 17 µM, the GI50 (ACHN) was 10 µM and the GI50 (NCI-H23) was 16.6 µM. For the same compound, the GI50 (KM12) was 15.5 µM, the GI50 (SF-295) was 3.24 µM and the GI50 (MKN-28) was 24.5 µM. It also gave a GI50 (OVCAR-4) of 4.27 µM, a GI50 (HT-29) of 15.1 µM and a GI50 (MDA-MB-231) of 5.37 µM. For the same compound, the GI50 (RXF 631) was 5.5 µM, the GI50 (A549 [7]) was 6.03 µM and the GI50 (SF-539) was 3.09 µM. The GI50 (DMS-114) was 2.95 µM, the GI50 (U-251) was 15.5 µM and the GI50 (MKN-74) was 18.2 µM. The GI50 (OVCAR-3) was 5.75 µM, the GI50 (NCI-H522) was 3.24 µM and the GI50 [8] was 8.71 µM. The GI50 (SK-OV-3) was 14.1 µM, the GI50 (St-4) was 20.9 µM and the level, % of control at 1 µM [9] was 44.6%. It also gave a GI50 (SNB-78) of 2.57 µM.
With `COC[C@H]1OC(=O)c2coc3c2[C@@]1(C)C1=C(C3=O)[C@@H]2CCC(=O)[C@@]2(C)C[C@H]1OC(C)=O` [WORTMANNIN] the IC50 [4] was 0.011 µM and the inhibition (A549 [10]) was “Active”.
